Test results reported in ChEMBL document CHEMBL4673214, “Synthesis and antibacterial bioactivities of cationic deacetyl linezolid amphiphiles” (Eur J Med Chem, 2018).
Values after ≈ are worked out from the molar mass of the structure shown. Active and inactive are the calls of the source. The calls are words filed in the database; no cut-off is given here.

Experiments:
Enterobacteriaceae [1] = assay: Antibacterial activity against NDM1 producing carbapenem-resistant Enterobacteriaceae clinical isolate 8 assessed as reduction in bacterial growth incubated for 16 to 20 hrs by CLSI-based broth microdilution method; type: functional; settings: time 16-20 hrs
Summary of the method: (§1)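 Clinical isolates tested by broth microdilution in cation-adjusted Mueller-Hinton broth. Cultures grown 4-6 h (~10^8 CFU/mL) were diluted to ~10^6 CFU/mL and mixed 1:1 with compound serial dilutions made from 256 down to 0.5 µg/mL (pre-mixing). Plates held at 37 °C for 16-20 h, then read for growth. Each concentration run in duplicate, whole experiment at least twice.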

Escherichia coli [2] = assay: Bactericidal activity against early exponential phase of Escherichia coli ATCC 25922 at 4X MIC measured after 2 to 6 hrs hrs by time-kill kinetic assay; type: functional, organism-based; settings: time 2-6 hrs
Summary of the method: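 An overnight culture was diluted 1:10,000 in MHB and shaken at 225 rpm and 37 °C for 2 h (early exponential phase), then exposed to compound. Samples taken at intervals were centrifuged, resuspended in PBS, plated as tenfold dilutions on MHA and incubated overnight at 37 °C. CFU/mL were counted. Biological replicates were run.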

Staphylococcus aureus [3] = assay: Antibiofilm activity against 24 hrs preformed biofilm of Staphylococcus aureus ATCC 29213 assessed as biofilm viability at 128 ug/ml incubated for 24 hrs by crystal violet staining analysis (reference value: 18.9 1og10CFU); type: functional; settings: dose 128 µg/ml
Klebsiella pneumoniae [4] = assay: Antibacterial activity against carbapenem-resistant Klebsiella pneumoniae clinical isolate 10 assessed as reduction in bacterial growth incubated for 16 to 20 hrs by CLSI-based broth microdilution method; type: functional; settings: time 16-20 hrs; summary of the method: as §1
Escherichia coli [5] = assay: Resistance ratio of compound MIC for Escherichia coli ATCC 25922 after 20 passages to compound MIC for Escherichia coli ATCC 25922 after 16 to 20 hrs by CLSI-based broth microdilution method; type: functional
Summary of the method: (§2)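 Serial passaging: after each 24 h MIC assay, cells grown at 1/2 MIC were transferred and the MIC assayed again, for 20 passages. Done with S. aureus, E. coli and MRSA. MIC plotted against days of passage. Experiment repeated twice.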

Staphylococcus aureus [6] = assay: Antibacterial activity against methicillin-resistant Staphylococcus aureus clinical isolate 4 assessed as reduction in bacterial growth incubated for 16 to 20 hrs by CLSI-based broth microdilution method; type: functional; settings: time 16-20 hrs; summary of the method: as §1
Enterobacteriaceae [7] = assay: Antibacterial activity against NDM1 producing carbapenem-resistant Enterobacteriaceae clinical isolate 1 assessed as reduction in bacterial growth incubated for 16 to 20 hrs by CLSI-based broth microdilution method; type: functional; settings: time 16-20 hrs; summary of the method: as §1
Escherichia coli [8] = assay: Antibiofilm activity against 72 hrs preformed biofilm of Escherichia coli ATCC 25922 assessed as biofilm viability at 4 ug/ml incubated for 24 hrs by […] (reference value: 16.1 log10CFU); type: functional; settings: dose 4 µg/ml
Summary of the method: (§3)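 E. coli from mid-log phase was diluted to ~10^5 CFU/mL in M9 medium with 0.02% casamino acids and 0.5% glycerol and formed biofilm without shaking for 72 h. Wells were PBS-washed, then treated with 2-128 µg/mL for 24 h at 37 °C; medium-only wells served as control. Cells were released with trypsin-EDTA and plated as tenfold dilutions. Viability was given as log10 CFU/well.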

Escherichia coli [9] = assay: Antibiofilm activity against 72 hrs preformed biofilm of Escherichia coli ATCC 25922 assessed as biofilm viability at 64 ug/ml incubated for 24 hrs by […] (reference value: 16.1 log10CFU); type: functional; settings: dose 64 µg/ml; summary of the method: as §3
Cell membrane = assay: Induction of outer membrane permeabilization in Escherichia coli ATCC 25922 at 20 ug/ml measured for 12 mins by NPN dye based fluorescence assay; settings: dose 20.0 µg/ml
Summary of the method: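 Mid-log E. coli in HEPES/glucose/KCl at ~10^8 CFU/mL was preincubated 40 min with N-phenylnaphthylamine (10 µM stock). Fluorescence (ex 350/em 420 nm) was read for an 8 min baseline, then every 2 min for 12 min after compound at 20 µg/mL final. Water served as control.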

Staphylococcus aureus [10] = assay: Antibacterial activity against methicillin-resistant Staphylococcus aureus assessed as reduction in bacterial growth following incubation in 50% MHB medium and 50% serum and meaured after incubation with compound for 20 to 24 hrs by agar plate method; type: functional; settings: time 20-24 hrs
Summary of the method: (§4)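 Sheep plasma obtained by centrifuging defibrinated blood at 3500 rpm for 10 min; serum isolated in serum tubes. MRSA at 10^5 CFU/mL in 50% MHB plus 50% serum, plasma or blood, or in MHB alone. Compound dilutions (512 to 4 µg/mL, pre-mixing) added 50 µL to 150 µL bacteria, 37 °C for 20-24 h. Then 20 µL plated on MHA, 37 °C 20-24 h; MBC taken as no colonies. Two repeats.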

Staphylococcus aureus [11] = assay: Antibacterial activity against methicillin-resistant Staphylococcus aureus clinical isolate 1 assessed as reduction in bacterial growth incubated for 16 to 20 hrs by CLSI-based broth microdilution method; type: functional; settings: time 16-20 hrs; summary of the method: as §1
Staphylococcus aureus [12] = assay: Antibacterial activity against methicillin-resistant Staphylococcus aureus assessed as reduction in bacterial growth following incubation in 50% MHB medium and 50% blood and meaured after incubation with compound for 20 to 24 hrs by agar plate method; type: functional; settings: time 20-24 hrs; summary of the method: as §4
[13] = Hemolytic activity in sheep RBC incubated for 1 hr; type: ADME, cell-based, Ovis aries, Erythrocyte; settings: sheep red blood cells (erythrocytes)
Summary of the method: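 Sheep RBCs were resuspended at 5% in PBS and mixed 3:1 with serial dilutions (2560 to 5 µg/mL, pre-mixing levels), then incubated 1 h at 37 °C. After centrifugation, supernatant A540 was read. Hemolysis % was calculated as (A−A0)/(Atotal−A0)×100, with untreated RBCs as 0% and 0.1% Triton X-100 as total lysis.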

Escherichia coli [14] = assay: Antibiofilm activity against 24 hrs preformed biofilm of Escherichia coli ATCC 25922 assessed as eradication of preformed biofilm incubated for 24 hrs by crystal violet staining assay; type: functional
Staphylococcus aureus [15] = assay: Antibacterial activity against methicillin-resistant Staphylococcus aureus clinical isolate 5 assessed as reduction in bacterial growth incubated for 16 to 20 hrs by CLSI-based broth microdilution method; type: functional; settings: time 16-20 hrs; summary of the method: as §1
Klebsiella pneumoniae [16] = assay: Antibacterial activity against carbapenem-resistant Klebsiella pneumoniae clinical isolate 1 assessed as reduction in bacterial growth incubated for 16 to 20 hrs by CLSI-based broth microdilution method; type: functional; settings: time 16-20 hrs; summary of the method: as §1
Staphylococcus aureus [17] = assay: Antibacterial activity against Staphylococcus aureus ATCC 29213 assessed as reduction in bacterial measured after 20 passages by CLSI-based broth microdilution method; type: functional; summary of the method: as §2
Enterobacteriaceae [18] = assay: Antibacterial activity against NDM1 producing carbapenem-resistant Enterobacteriaceae clinical isolate 7 assessed as reduction in bacterial growth incubated for 16 to 20 hrs by CLSI-based broth microdilution method; type: functional; settings: time 16-20 hrs; summary of the method: as §1
[19] = Selectivity index, ratio of HC50 for Sheep erythrocytes to MIC for Staphylococcus aureus ATCC 29213; type: toxicity
[20] = Solubility of the compound in water at room temperature; type: physicochemical; settings: buffer
Escherichia coli [21] = assay: Antibiofilm activity against 72 hrs preformed biofilm of Escherichia coli ATCC 25922 assessed as biofilm viability at 8 ug/ml incubated for 24 hrs by […] (reference value: 16.1 log10CFU); type: functional; settings: dose 8 µg/ml; summary of the method: as §3
Klebsiella pneumoniae [22] = assay: Antibacterial activity against carbapenem-resistant Klebsiella pneumoniae clinical isolate 7 assessed as reduction in bacterial growth incubated for 16 to 20 hrs by CLSI-based broth microdilution method; type: functional; settings: time 16-20 hrs; summary of the method: as §1

SMILES: CCCCCCCCCCCN(C[C@H]1CN(c2ccc(N3CCOCC3)c(F)c2)C(=O)O1)C(=O)[C@@H](N)CCCCN.Cl.Cl
- MIC (Enterobacteriaceae [1]): 16 µg/mL
- Activity (Escherichia coli [2]): Active
- Activity (Staphylococcus aureus [3]): 4.7 log10CFU
- MIC (Klebsiella pneumoniae [4]): 16 µg/mL
- Ratio (Escherichia coli [5]): 2
- MIC (Staphylococcus aureus [6]): 4 µg/mL
- MIC (Enterobacteriaceae [7]): > 64 µg/mL
- Activity (Escherichia coli [8]): 8.5 log10CFU
- Activity (Escherichia coli [9]): 6 log10CFU
- Activity (Cell membrane): inactive
- MBC (Staphylococcus aureus [10]): > 128 µg/mL
- MIC (Staphylococcus aureus [11]): 4 µg/mL
- MBC (Staphylococcus aureus [12]): > 128 µg/mL
- HC50 at 1 h [13]: 100 µg/mL
- MBEC (Escherichia coli [14]): 128 µg/mL
- MBEC80 (Escherichia coli [14]): 112.8 µg/mL
- MBEC90 (Escherichia coli [14]): 120.3 µg/mL
- MIC (Staphylococcus aureus [15]): 4 µg/mL
- MIC (Klebsiella pneumoniae [16]): 16 µg/mL
- MIC (Staphylococcus aureus [17]): 2 µg/mL
- MIC (Enterobacteriaceae [18]): 16 µg/mL
- selectivity ratio [19]: 50
- solubility [20]: Soluble
- Activity (Escherichia coli [21]): 8 log10CFU
- MIC (Klebsiella pneumoniae [22]): 16 µg/mL

SMILES: C[C@@H](O)[C@H]1C(=O)N2C(C(=O)O)=C(S[C@@H]3CN[C@H](C(=O)N(C)C)C3)[C@H](C)[C@H]12 [MEROPENEM]
- MIC (Enterobacteriaceae [1]): > 64 µg/mL
- MIC (Klebsiella pneumoniae [4]): 64 µg/mL (≈ 167 µM)
- MIC (Staphylococcus aureus [6]): 32 µg/mL (≈ 83.4 µM)
- MIC (Enterobacteriaceae [7]): 32 µg/mL (≈ 83.4 µM)
- Activity (Cell membrane): inactive
- MIC (Staphylococcus aureus [11]): 64 µg/mL (≈ 167 µM)
- MIC (Staphylococcus aureus [15]): 64 µg/mL (≈ 167 µM)
- MIC (Klebsiella pneumoniae [16]): > 64 µg/mL
- MIC (Enterobacteriaceae [18]): 64 µg/mL (≈ 167 µM)
- MIC (Klebsiella pneumoniae [22]): > 64 µg/mL
